Results of several laboratories.
Read-out: cell growth or viability

| SMILES | cell line | technique | tested at | time | measurement | value |
| --- | --- | --- | --- | --- | --- | --- |
| C=C(NC(=O)C(=C)NC(=O)c1csc(C2=N[C@@H]3c4csc(n4)[C@H]4NC(=O)c5csc(n5)[C@H]([C@](C)(O)[C@@H](C)O)NC(=O)[C@H]5CSC(=N5)/C(=C/C)NC(=O)[C@H]([C@@H](C)O)NC(=O)c5csc(n5)[C@]3(CC2)NC(=O)[C@H](C)NC(=O)C(=C)NC(=O)[C@H](C)NC(=O)[C@H]([C@@H](C)CC)N[C@@H]2C=Cc3c([C@H](C)O)cc(nc3[C@H]2O)C(=O)O[C@@H]4C)n1)C(N)=O | PC3-TxR |  |  |  | EC50 | > 30 µM |
| CN(C)CCNC(=O)c1ccc(-c2nc3ccc4[nH]ncc4c3c3c2CCCCC3)c(F)c1 | 22Rv1 |  |  | 72 h | GI50 | 2.13 µM |
| COc1ccc(NC(=O)Nc2cccc(-c3cn(Cc4cccc(Cl)c4)nn3)c2)cc1 | NCI-H1299 | CCK-8 | 50 µM | 72 h | viability | 134% |
| O=C(Nc1ccc(Cl)cc1)Nc1cccc(-c2cn(Cc3cccc(Cl)c3)nn2)c1 | NCI-H1299 | CCK-8 | 50 µM | 72 h | viability | 104% |
| Cc1n[nH]c2ccc3nc(-c4ccc(C(=O)NCCN(C)C)cc4F)c4c(c3c12)CCCC4 | 22Rv1 |  |  | 72 h | GI50 | 0.556 µM |
| O=C(Nc1ccc(Cl)cc1)Nc1ccc(-c2cn(Cc3cccc(Cl)c3)nn2)cc1 | NCI-H1299 | CCK-8 | 50 µM | 72 h | viability | 82.8% |
| Cc1ncsc1-c1ccc(CNC(=O)[C@@H]2C[C@@H](O)CN2C(=O)[C@@H](NC(=O)COCCOCCOCCNC(=O)C[C@@H]2N=C(c3ccc(Cl)cc3)c3c(sc(C)c3C)-n3c(C)nnc32)C(C)(C)C)cc1 | 22Rv1 | MTT |  | 6 days | IC90 | 1.85 µM |
| Cc1ccccc1Cn1cc(-c2cccc(NC(=O)Nc3ccc(F)cc3)c2)nn1 | NCI-H1299 | CCK-8 | 50 µM | 72 h | viability | 114% |
| O=C(NCc1cn(Cc2cccc(Cl)c2)nn1)Nc1ccc(Cl)cc1 | NCI-H1299 | CCK-8 | 50 µM | 72 h | viability | 91.6% |
| CCc1nc(C(N)=O)c(Nc2ccc(N3CCC(N4CCN(C)CC4)CC3)c(OC)c2)nc1NC1CCOCC1 | 22Rv1 |  |  | 72 h | GI50 | 1.52 µM |
| COc1ccc(NC(=O)Nc2cccc(-c3cn(Cc4ccc(Cl)cc4)nn3)c2)cc1 | NCI-H1299 | CCK-8 | 50 µM | 72 h | viability | 156% |
| O=C(NCc1cn(Cc2ccc(Cl)cc2)nn1)Nc1ccc(Cl)cc1 | NCI-H1299 | CCK-8 | 50 µM | 72 h | viability | 82.3% |
| COc1ccc(NC(=O)Nc2cccc(-c3cn(Cc4ccccc4C)nn3)c2)cc1 | NCI-H1299 | CCK-8 | 50 µM | 72 h | viability | 125% |
| Cc1n[nH]c2ccc3nc(-c4ccc(C(=O)NCCN(C)C)cc4F)c4c(c3c12)CCCCC4 | 22Rv1 |  |  | 72 h | GI50 | 4.62 µM |
| COc1ccc(NC(=O)NCc2cn(Cc3ccccc3C)nn2)cc1 | NCI-H1299 | CCK-8 | 50 µM | 72 h | viability | 68.9% |
| CN(C)CCNC(=O)c1ccc(-c2nc3ccc4[nH]ncc4c3c3c2CCCC3)cc1 | 22Rv1 |  |  | 72 h | GI50 | 1.8 µM |
| O=C(Nc1cccc(-c2cn(Cc3ccc(Br)cc3)nn2)c1)Nc1ccccc1Br | NCI-H1299 | CCK-8 | 50 µM | 72 h | viability | 108% |
